HTRA1 inhibitor = inhibitors of human serine peptidase HTRA1; Q92743; recombinant HTRA1, FP-rhodamine activity-based probe, fluorescence polarization; inhibition, % at 5.96 µM; 340,000 compounds, 0.5% hits; in the data active = inhibition above about 36%;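 also: 0% = enzyme with DMSO and 100% = wells lacking enzyme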
Target sequence (Q92743 whole entry, looked up): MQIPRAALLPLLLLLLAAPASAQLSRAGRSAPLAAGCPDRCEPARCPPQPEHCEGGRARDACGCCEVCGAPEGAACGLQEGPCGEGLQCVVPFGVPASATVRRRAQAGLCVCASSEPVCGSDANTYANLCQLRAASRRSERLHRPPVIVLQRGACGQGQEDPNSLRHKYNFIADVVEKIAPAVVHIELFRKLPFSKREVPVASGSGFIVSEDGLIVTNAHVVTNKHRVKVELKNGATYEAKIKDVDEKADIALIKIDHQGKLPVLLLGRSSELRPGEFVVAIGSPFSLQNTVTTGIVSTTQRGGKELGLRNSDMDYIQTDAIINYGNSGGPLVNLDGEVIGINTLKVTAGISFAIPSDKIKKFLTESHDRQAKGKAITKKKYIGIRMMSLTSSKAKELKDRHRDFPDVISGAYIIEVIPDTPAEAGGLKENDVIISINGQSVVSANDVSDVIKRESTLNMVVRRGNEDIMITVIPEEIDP
SIAE primary = human SIAE inhibition, primary screen; Q9HAT2; SIAE FP-Rh probe binding, fluorescence polarization; inhibition, % at 9.66 µM; 370,000 compounds, 0.69% hits; AID 1053197;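 active = inhibition above a cutoff: mean of compounds within the control limits plus 3 SD of those, cut at about 17% in these data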;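 also: 0% = plate median of compound wells and 100% = probe without SIAE protein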
PME-1 primary = PME-1 (human) inhibition | Q9Y570 | recombinant PME-1, FP-Rh probe fluorescence polarization | inhibition, % at 5.9 µM | 320,000 compounds, 0.53% hits | AID 2130;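 active = inhibition above the campaign mean of all compounds plus 3 SD, cut at about 26% in these data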;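 also: competitive labeling of PME-1 active site by serine hydrolase directed probe; 0% = PME-1 with DMSO and 100% = wells lacking PME-1 enzyme; inhibitors block probe labeling so polarization falls and inhibition rises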
ABHD4 inh = inhibits mouse alpha/beta hydrolase domain 4; purified mABHD4, FP-Rh probe fluorescence polarization; inhibition, % at 8.92 µM; 370,000 compounds, 0.54% hits;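 active = inhibition exceeding the mean over every tested compound plus 3 SD, cut at about 30% in these data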;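 also: 0% = plate median of compound wells and 100% = S159A mutant with DMSO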
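Doses – 8.92 µM, single dose · Material – wild-type mouse ABHD4 protein · Replication – single well per compound (singlicate) · Measure – percent inhibition of probe binding, normalized to plate controls · Schedule – 45 min compound pre-incubation plus 60 min probe step, 25 °C · Detection – fluorescence polarization with parallel and perpendicular emission, 525/598 nm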
TCR-CD3 inh = inhibitors of human TCR-CD3 interaction; TAMRA-labeled TCR probe fluorescence, biochemical; inhibition, % at 9.4 µM; 360,000 compounds, 0.37% hits; in the data active = inhibition above about 19%;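 also: recombinant mutant TCR 2C K166C tagged with TAMRA read by polarization; 0% = receptor in buffer alone and 100% = receptor with positive control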
Fam108B counter = counter-screen for RBBP9 inhibitors: inhibitors of mouse Fam108B; recombinant Fam108B, FP-Rh probe fluorescence polarization; inhibition, % at 9.51 µM; AID 1947; 300,000 compounds, 0.33% hits;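 active = inhibition above the screen mean inhibition plus 3 SD, computed separately per campaign, cut at about 18% in these data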;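 also: inhibitors lower polarization as less probe binds the enzyme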
SIAE inh conf = human SIAE inhibition, confirmation; shares compounds with SIAE primary; SIAE FP-Rh activity-based probe, fluorescence polarization; inhibition, % at 9.66 µM; 2,300 compounds, 13% hits; AID 1117263;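 active = mean inhibition of the replicates above the hit cutoff set in the primary screen, cut at about 17% in these data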;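 also: 0% = SIAE with DMSO and probe and 100% = probe without SIAE; inhibitors lower polarization as more probe stays unbound to SIAE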
Starred values were filed as active, the others as inactive; ! = a repeat was not active. Most compounds without a hit are left out; they make up all but 1.8% or so of the library.

What do the screens show for `COc1cc(CNc2cc(C)ccc2C)cc(OC)c1OC`?
HTRA1 inhibitor: 3; SIAE primary: 24*; PME-1 primary: -9; ABHD4 inh: -5; TCR-CD3 inh: 2; Fam108B counter: 0; SIAE inh conf: 0

What do the screens show for `O=C(NNC(=O)c1ccccc1OCc1ccccc1)c1ccccc1F`?
HTRA1 inhibitor: -2; SIAE primary: 3; PME-1 primary: -1; ABHD4 inh: 8; TCR-CD3 inh: 4; Fam108B counter: 0

Results for C(=C\c1ccccc1)/C=N/Nc1nc2ccccc2s1 ?
HTRA1 inhibitor: -15; SIAE primary: -1; PME-1 primary: 22; ABHD4 inh: 8; TCR-CD3 inh: -15; Fam108B counter: 14

Results for Nc1ccc2nc(-c3ccc(Cl)cc3)[nH]c2c1 ?
HTRA1 inhibitor: 33; SIAE primary: 54*; PME-1 primary: 16; ABHD4 inh: 15; TCR-CD3 inh: -1; Fam108B counter: 4; SIAE inh conf: 4

Results for CCC(CO)Oc1cc(NCc2ccc(Cl)cc2Cl)c2ncn(C(C)C)c2c1 (configuration not stated) ?
HTRA1 inhibitor: 9; SIAE primary: 19*; ABHD4 inh: 28; TCR-CD3 inh: -1; SIAE inh conf: 8

What do the screens show for `CCOC(=O)/C(=C\c1c[nH]c2ccccc12)NC(C)=O`?
HTRA1 inhibitor: 2; SIAE primary: 18*; PME-1 primary: 2; ABHD4 inh: 5; TCR-CD3 inh: -9; Fam108B counter: 4; SIAE inh conf: 4

How did O=c1[nH][nH]c(=O)c2cc([N+](=O)[O-])ccc12 do in these assays?
HTRA1 inhibitor: 6; SIAE primary: 18*!; PME-1 primary: 1; ABHD4 inh: 8; TCR-CD3 inh: 0; SIAE inh conf: 5

What do the screens show for `Cn1c(=O)c2[nH]c(SCC(=O)N3CCN(c4cccc(C(F)(F)F)c4)CC3)nc2n(C)c1=O`?
SIAE primary: 2; ABHD4 inh: 1

What do the screens show for `CN(C)c1ccc(CNCC2CCCO2)cc1` (configuration not stated)?
HTRA1 inhibitor: 3; SIAE primary: 18*; PME-1 primary: -6; ABHD4 inh: -3; TCR-CD3 inh: 2; Fam108B counter: -4; SIAE inh conf: -2

How did C/C(=N\NC(=O)Cc1csc(N2CCOCC2)n1)c1ccccc1 do in these assays?
HTRA1 inhibitor: -2; SIAE primary: 21*; PME-1 primary: -2; ABHD4 inh: 2; TCR-CD3 inh: -12; Fam108B counter: 1; SIAE inh conf: -1

Results for Cc1cc(C)nc(N/N=C/C2=C(N3CCOCC3)C(=C\c3ccc(Cl)cc3)/CC2)n1 ?
HTRA1 inhibitor: 18; SIAE primary: 6; PME-1 primary: 3; ABHD4 inh: 14; TCR-CD3 inh: 1; Fam108B counter: 6

How did O=C(CNc1cccc2ccccc12)N/N=C/c1ccc[nH]1 do in these assays?
HTRA1 inhibitor: 28; SIAE primary: 3; PME-1 primary: -3; ABHD4 inh: 29; TCR-CD3 inh: 1; Fam108B counter: 0

How did Cc1cc(/C=N/NC(=O)c2ccncc2)c(C)n1-c1ccccc1 do in these assays?
HTRA1 inhibitor: 11; SIAE primary: 1; PME-1 primary: 9; ABHD4 inh: 3; TCR-CD3 inh: 8; Fam108B counter: 0

Results for Cc1cnc(CN(C)C(=O)c2ccc3oc(Cc4ccc(Cl)cc4)nc3c2)[nH]1 ?
HTRA1 inhibitor: 1; SIAE primary: 18*; PME-1 primary: 5; ABHD4 inh: 3; TCR-CD3 inh: 1; Fam108B counter: 0; SIAE inh conf: 0

How did COc1ccc(/C=C2\N=C3CCCCCN3C2=O)cc1OC do in these assays?
HTRA1 inhibitor: 11; SIAE primary: 110*; PME-1 primary: 2; ABHD4 inh: -2; TCR-CD3 inh: -2; Fam108B counter: -2; SIAE inh conf: 5

What do the screens show for `COCc1cc(N2CCNC[C@@H]2C)ccc1N1CCN(Cc2ccccc2)[C@H](C)C1`?
SIAE primary: 17*; ABHD4 inh: 9; TCR-CD3 inh: -8; SIAE inh conf: 4

What do the screens show for `Cc1cccc(N=C2NC(=O)/C(=C/C=C/c3ccco3)S2)c1C`?
HTRA1 inhibitor: 32; SIAE primary: 18*; PME-1 primary: 2; ABHD4 inh: 21; TCR-CD3 inh: 13; Fam108B counter: 11; SIAE inh conf: 6

What do the screens show for `O=C(CNc1ccc2ccccc2c1)N/N=C/c1ccncc1`?
HTRA1 inhibitor: 3; SIAE primary: 5; PME-1 primary: 9; ABHD4 inh: 10; TCR-CD3 inh: -9; Fam108B counter: 0

What do the screens show for `COc1ccc(-n2c(=S)[nH]c3cc(C(=O)Nc4cc(OC)c(OC)c(OC)c4)ccc3c2=O)c(OC)c1`?
HTRA1 inhibitor: 1; SIAE primary: 17*; PME-1 primary: 19; ABHD4 inh: -1; TCR-CD3 inh: -1; Fam108B counter: 11; SIAE inh conf: 2

How did COC(=O)c1cc(C(c2ccccc2O)C2CCCO2)n2cccc(C(C)(C)C)c12 (configuration not stated) do in these assays?
SIAE primary: 5; ABHD4 inh: -1

Results for COc1ccc(-n2cc(COC(=O)NCCc3c[nH]c4ccccc34)nn2)cc1 ?
SIAE primary: 1; ABHD4 inh: -7

Results for COc1cccc(/C=N/Nc2nc3ccccc3[nH]2)c1O ?
HTRA1 inhibitor: 14; SIAE primary: 17*; PME-1 primary: -12; ABHD4 inh: 21; TCR-CD3 inh: -12; Fam108B counter: 7; SIAE inh conf: 1

Results for CSc1ccc(Cl)c(C(=O)Nc2cc(S(=O)(=O)N3CCOCC3)ccc2N2CCOCC2)c1 ?
HTRA1 inhibitor: 7; SIAE primary: -3; ABHD4 inh: 1; TCR-CD3 inh: -2

What do the screens show for `CC12CN3CCN(CC(C3)/C1=N/N=C/c1cccc([N+](=O)[O-])c1)C2`?
HTRA1 inhibitor: 3; SIAE primary: 17*; PME-1 primary: 3; ABHD4 inh: -1; TCR-CD3 inh: 1; Fam108B counter: 6; SIAE inh conf: 0

What do the screens show for `CC1Cc2ccccc2N1C(=O)COC(=O)c1c2c(nc3ccccc13)CCCCC2` (configuration not stated)?
HTRA1 inhibitor: -37; SIAE primary: -14; PME-1 primary: -7; ABHD4 inh: -6; TCR-CD3 inh: -2; Fam108B counter: -8

What do the screens show for `COC(=O)C(NC(=O)CSc1nc(N)cc(=O)[nH]1)c1ccccc1` (configuration not stated)?
HTRA1 inhibitor: 5; SIAE primary: -3; PME-1 primary: -1; ABHD4 inh: 0; TCR-CD3 inh: -4; Fam108B counter: -1

Source: PubChem
